In PubChem BioAssay AID504491 (The Scripps Research Institute Molecular Screening Center, 2011):
The source made the active and inactive calls.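 Rule for the calls: active = inhibition of the target enzyme PAFAH2 of at least 50%, whatever the off-target enzymes show; inactive = PAFAH2 inhibition under 50%.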

Experiments:
Assay in all cases: serine hydrolase selectivity versus PAFAH2 – cell lysate, gel-based fluorescence ABPP, carbamate vs triazole urea, selectivity assay, late-stage follow-up (AID 504491)
[1] = test system: LYPLA1; details: BW5147 mouse T-cell proteome, gel ABPP FP-Rh, 30 min, at 20 µM, active compounds read high
Summary of the method: (§1)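 Assay system: mouse BW5147 T-cell soluble lysate; quantity: proteome at 1 mg/mL protein; medium: Dulbecco's phosphate-buffered saline; dosing: single dose of test compound at 20 µM; timing: 30 min compound, 30 min probe, 25 °C; technique: SDS-PAGE separation with in-gel fluorescence scanning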

[2] = test system: ABHD11; details: BW5147 mouse T-cell proteome, gel ABPP FP-Rh, 30 min, at 20 µM, active compounds read high
Summary of the method: as §1

[3] = test system: ESD; details: BW5147 mouse T-cell proteome, gel ABPP FP-Rh, 30 min, at 20 µM, active compounds read high
Summary of the method: as §1

[4] = target: Platelet-activating factor acetylhydrolase 2, cytoplasmic (Mus musculus) (UniProt Q8VDG7); details: BW5147 mouse T-cell proteome, gel ABPP FP-Rh, 30 min; PAFAH2; at 20 µM; active compounds read high
Chain of Platelet-activating factor acetylhydrolase 2, cytoplasmic (Mus musculus) (Q8VDG7 whole entry, looked up): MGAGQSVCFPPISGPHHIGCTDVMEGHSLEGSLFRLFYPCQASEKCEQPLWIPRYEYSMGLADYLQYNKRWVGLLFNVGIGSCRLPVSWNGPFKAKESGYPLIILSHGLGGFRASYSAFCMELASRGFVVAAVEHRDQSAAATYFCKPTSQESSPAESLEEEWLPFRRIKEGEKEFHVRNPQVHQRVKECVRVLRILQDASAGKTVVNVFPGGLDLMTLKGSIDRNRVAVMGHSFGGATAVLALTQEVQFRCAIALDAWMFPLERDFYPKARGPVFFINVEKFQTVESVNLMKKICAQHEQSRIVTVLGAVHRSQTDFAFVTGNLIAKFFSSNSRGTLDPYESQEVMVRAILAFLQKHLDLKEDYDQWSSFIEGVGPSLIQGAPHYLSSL
Summary of the method: as §1

[5] = test system: APEH; details: BW5147 mouse T-cell proteome, gel ABPP FP-Rh, 30 min, at 20 µM, active compounds read high
Summary of the method: as §1

[6] = test system: LYPLA2; details: BW5147 mouse T-cell proteome, gel ABPP FP-Rh, 30 min, at 20 µM, active compounds read high
Summary of the method: as §1

| SMILES | inhibition [1] | inhibition [2] [%] | inhibition [3] | inhibition [4] | inhibition [5] | inhibition [6] |
| --- | --- | --- | --- | --- | --- | --- |
| O=C(Oc1ccc([N+](=O)[O-])cc1)N1CCCCC1 | 0% (inactive) | 100 | 0% (inactive) | 0% (inactive) | 0% (inactive) | 0% (inactive) |
| O=C(N1CCCCC1)n1ccnn1 | 100% | 100 | 100% | 100% | 100% | 100% |
